From ChEMBL document CHEMBL6092204, “Synthesis of pyridyl pyrimidine hedgehog signaling pathway inhibitors and their antitumor activity in human pancreatic cancer” (Eur J Med Chem, 2024) come the findings set out here.

Data set [1] relates to PANC-1. The data set is described as follows: Inhibition of Hh signaling pathway in human PANC-1 cells assessed as reduction in Gli1 level incubated for 48 hrs by Western blot analysis. The note with it: dose 2.5-10 µM. In kind it is cell-based. In outline:
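Cells were treated in 6-well plates for 48 h, lysed by sonication in RIPA with PMSF, and quantified by BCA. 20-30 μg protein was run on 6-12% gradient SDS-PAGE and transferred to PVDF. Membranes were blocked 2 h at room temperature, probed with anti-Gli1 overnight at 4 °C and secondary 1.5 h at room temperature, then developed by ECL. Densitometry was normalised to β-actin; three separate experiments.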

A short description of data set [2]: Toxicity in BALB/c nude mouse xenografted with human BxPC-3 cells assessed as tissue fibrosis in liver at 5 to 15 mg/kg, ip qd for 21 days by H and E staining based analysis. The note with it: in vivo, 504 h.
For data set [3], the system named is PANC-1. The data set is described as follows: Induction of cell cycle arrest in human PANC-1 cells assessed as accumulation at G1 phase at 2.5 uM incubated for 48 hrs by PI/RNase staining based flow cytometry (reference value: 82.0 %). The class given is functional.
Data set [4] deals with BXPC-3. The data set is described as follows: Induction of cell cycle arrest in human BXPC-3 cells assessed as accumulation at G1 phase at 5 uM incubated for 48 hrs by PI/RNase staining based flow cytometry (reference value: 84.2 %). The class given is functional.
Data set [5] concerns BXPC-3. Nature of the data set: Induction of cell cycle arrest in human BXPC-3 cells assessed as accumulation at G1 phase at 2.5 uM incubated for 48 hrs by PI/RNase staining based flow cytometry (reference value: 84.2 %). In kind it is functional.
Data set [6] in a line: Toxicity in BALB/c nude mouse xenografted with human BxPC-3 cells assessed as cellular edema in liver at 5 to 15 mg/kg, ip qd for 21 days by H and E staining based analysis. The conditions noted are these: in vivo, 504 h.
The subject of data set [7] is BXPC-3. The data set is described as follows: Induction of cell cycle arrest in human BXPC-3 cells assessed as accumulation at S phase at 5 uM incubated for 48 hrs by PI/RNase staining based flow cytometry (reference value: 8.18 %). The class given is functional.
Data set [8] has as its system BXPC-3. Nature of the data set: Inhibition of cell migration in human BXPC-3 cells incubated for 24 hrs by wound healing assay. The class given is functional, cell-based. The note with it: dose 2.5-10 µM. In outline: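 Monolayers at 80-90% confluence were scratched with a cross and washed three times with PBS. Eight fields were imaged at 0 h. Cells were then incubated with compound in medium containing 2% FBS, and the same fields were re-imaged at 24 h (100×). Closure % = (area 0 h − area 24 h)/area 0 h × 100; n = 3.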

Data set [9] can be described thus: Toxicity in BALB/c nude mouse xenografted with human BxPC-3 cells assessed as necrosis in liver at 5 to 15 mg/kg, ip qd for 21 days by H and E staining based analysis. The conditions noted are these: in vivo, 504 h.
In data set [10] the test system is PANC-1. The data set is described as follows: Induction of apoptosis in human PANC-1 cells assessed as early apoptotic cells at 8 uM incubated for 48 hrs by Annexin V-FITC/PI staining based flow cytometry (reference value: 1.88 %). The class given is functional.
Data set [11] has as its system PANC-1. Nature of the data set: Induction of apoptosis in human PANC-1 cells assessed as necrotic cells at 5 uM incubated for 48 hrs by Annexin V-FITC/PI staining based flow cytometry (reference value: 2.24 %). In kind it is functional.

As for `CN(C)Cc1ccc(NC(=O)c2ccc(Nc3nccc(-c4cccnc4)n3)cc2)cc1`, the inhibition result in data set [1] and in data set [8] was “Dose-dependent-effect” throughout. The Activity entry is given as “Non-toxic” in [2]; 83.7% in data set [3]; 83.9% in data set [4]; 72.7% in data set [5]; “Non-toxic” in [6]; 4.09% in data set [7]. The Activity entry is reported as “Non-toxic” in data set [9], 2.97% in data set [10] and 2.39% in data set [11].
